Activity calls are given as the source filed them. The rule behind the calls is not given here. *1 amine or outer side, *2 acyl side, *3 side chain or, on linkers, in order; H or OH if unused. Where a SMILES comes first, the peptide text is derived from it. Bridges are numbered along the chain shown (N, C = ends). [ ]: non-standard residue; d: D form. Dab = NCC[C@H](N)C(=O)O; CO = O=C([*:1])[*:2]
Legend:
[1] = Toxicity in CD-1 mouse assessed as appearance of lesions in heart at 4 mg/kg, ip administered daily for 6 days by H and E staining based assay; format: organism-based; settings: in vivo, 144 h, time 6 day
[2] = test system: Streptococcus pneumoniae; assay: Antagonist activity against CSP1-mediated pneumolysin release in Streptococcus pneumoniae D39 assessed as inhibition of autolytic release of pneumolysin at 46 to 368 nM in presence of CSP1 by Western blot analysis; settings: filed as antagonist, dose 46-368 nM
[3] = test system: Erythrocyte; assay: Hemolytic activity against sheep RBC assessed as hemolysis using compound treated Streptococcus pneumoniae D39 cultured PLY supernatant at 46 to 368 nM incubated for 30 mins; format: toxicity, cell-based, Ovis aries; settings: 0.5 h, 0.368 µM, dose 46-368 nM
Procedure, shortened: (§1)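 Supernatants: centrifuged, 0.22 μm filtered, concentrated 50x, serially two-fold diluted, 10 mM DTT for 15 min at room temperature. Then mixed with 2% sheep RBC for 30 min at 37 °C; A541 of cleared supernatant read. HU = highest dilution giving 50% lysis. Triplicate.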

[4] = test system: Erythrocyte; assay: Hemolytic activity against sheep RBC assessed as hemolysis using compound treated Streptococcus pneumoniae TIGR4 cultured PLY supernatant at 46 to 368 nM incubated for 30 mins; format: toxicity, cell-based, Ovis aries; settings: 0.5 h, 0.368 µM, dose 46-368 nM; procedure, shortened: as §1
[5] = Toxicity in Streptococcus pneumoniae D39 infected CD-1 mouse model assessed as mortality at 4 mg/kg,iv measured after 120 hrs post infection; format: organism-based; settings: in vivo
Procedure, shortened: (§2)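 Seven-week-old CD-1 mice, male and female, n=15 per cohort, isoflurane-anaesthetized, infected intranasally with D39 (4.5×10^6 CFU) or TIGR4 (1.07×10^6 CFU). Treated retro-orbitally i.v. with 4 mg/kg or PBS vehicle at 2 and 24 hpi; mortality monitored for 120 hpi.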

[6] = Toxicity in Streptococcus pneumoniae TIGR4 infected CD-1 mouse model assessed as mortality at 4 mg/kg,iv measured after 72 hrs post; format: organism-based; settings: in vivo; procedure, shortened: as §2
[7] = test system: Streptococcus pneumoniae; assay: Antibacterial activity against erythromycin-resistant Streptococcus pneumoniae D39 infected in CD-1 mouse assessed as reduction in bacterial burden in mouse lung at 4 mg/kg,iv measured after 48 hrs post infection; format: functional, organism-based
Procedure, shortened: (§3)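 Seven-week-old CD-1 mice, male and female, n=10 per cohort, inoculated intranasally with a 1:1 mix of D39-rplL-ErmR and TIGR4-rplL-KanR (2.5×10^6 CFU each). Treated retro-orbitally i.v. with 4 mg/kg or PBS vehicle at 2 and 24 hpi; euthanized at 48 hpi. Lung and spleen homogenates were plated on THY with erythromycin (250 ng/mL) for D39 or […] for TIGR4.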

[8] = test system: Streptococcus pneumoniae; assay: Antibacterial activity against erythromycin-resistant Streptococcus pneumoniae D39 infected in CD-1 mouse assessed as reduction in bacterial burden in mouse spleen at 4 mg/kg,iv measured after 48 hrs post infection; format: functional, organism-based; procedure, shortened: as §3
[9] = Toxicity in CD-1 mouse assessed as increase in body weight at 4 mg/kg, ip administered daily for 6 days; format: organism-based; settings: in vivo, 144 h, time 6 day
[10] = Toxicity in CD-1 mouse assessed as appearance of lesions in spleen at 4 mg/kg, ip administered daily for 6 days by H and E staining based assay; format: organism-based; settings: in vivo, 144 h, time 6 day
[11] = Toxicity in CD-1 mouse assessed as appearance of lesions in kidney at 4 mg/kg, ip administered daily for 6 days by H and E staining based assay; format: organism-based; settings: in vivo, 144 h, time 6 day
[12] = Toxicity in CD-1 mouse assessed as appearance of lesions in lung at 4 mg/kg, ip administered daily for 6 days by H and E staining based assay; format: organism-based; settings: in vivo, 144 h, time 6 day
[13] = Toxicity in CD-1 mouse assessed as appearance of lesions in liver at 4 mg/kg, ip administered daily for 6 days by H and E staining based assay; format: organism-based; settings: in vivo, 144 h, time 6 day

With `CC[C@H](C)[C@H](NC(=O)[C@H](Cc1ccccc1)NC(=O)[C@@H]1CCNC(=O)NCC[C@H](NC(=O)[C@H](CO)NC(=O)[C@H](CC(C)C)NC(=O)[C@H](CCCNC(=N)N)NC(=O)[C@H](CCSC)NC(=O)[C@H](C)N)C(=O)N[C@@H](Cc2ccccc2)C(=O)N[C@@H](Cc2ccccc2)C(=O)N[C@@H](CCCNC(=N)N)C(=O)N1)C(=O)N[C@@H](CC(C)C)C(=O)N[C@@H](CCC(N)=O)C(=O)N[C@@H](CCCNC(=N)N)C(=O)N[C@@H](CCCCN)C(=O)N[C@@H](CCCCN)C(=O)O` (H-AMRLS[Dab]FFR[Dab]FILQRKK-OH; linker 6-10 via CO) the Activity [1] was “Non-Toxic”, the Activity [2] was “Active” and the Activity [3] was “Non-Toxic”. For the same compound, the Activity [4] was “Toxic”, the Activity [5] was “Non-Toxic” and the mortality at 72 h [6] was 50%. For the same compound, the Activity [7] was “Active”, the Activity [8] was “Active” and the Activity [9] was “Non-Toxic”. The Activity [10] was “Non-Toxic”, the Activity [11] was “Non-Toxic” and the Activity [12] was “Non-Toxic”. For the same compound, the Activity [13] was “Non-Toxic”.

Source: ChEMBL document CHEMBL5143675, “Attenuating the Streptococcus pneumoniae Competence Regulon Using Urea-Bridged Cyclic Dominant-Negative Competence-Stimulating Peptide Analogs” (J Med Chem, 2022)
